Laboratory results as given in ChEMBL document CHEMBL3407457, “Microwave-assisted synthesis of certain pyrrolylpyridines, some derived ring systems and their evaluation as anticancer and antioxidant agents” (Eur J Med Chem, 2015).
Activity calls are given as the source filed them. No cut-off for these calls is given here.

What was measured:
Type in all cases: functional
UO-31 = assay: Growth inhibition of human UO31 cells at 10 uM after 48 hrs by sulforhodamine B assay
In short: (§1)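 NCI-60 primary screen: cells given a single 10 µM dose under 48 h continuous exposure. Growth/viability estimated by sulforhodamine B protein assay. Reported as percent growth of treated cells (mean graph), expressed as percent growth inhibition.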

[1] = Growth inhibition of human RPMI8226 cells at 10 uM after 48 hrs by sulforhodamine B assay; conditions: RPMI-8226, 48 h, read-out: GI; in short: as §1
MDA-MB-468 = assay: Growth inhibition of human MDA-MB-468 cells at 10 uM after 48 hrs by sulforhodamine B assay; in short: as §1
U-251 = assay: Growth inhibition of human U251 cells at 10 uM after 48 hrs by sulforhodamine B assay; in short: as §1
NCI-H522 = assay: Growth inhibition of human NCI-H522 cells at 10 uM after 48 hrs by sulforhodamine B assay; in short: as §1
LOX IMVI = assay: Growth inhibition of human LOXIMVI cells at 10 uM after 48 hrs by sulforhodamine B assay; in short: as §1
IGROV-1 = assay: Growth inhibition of human IGROV1 cells at 10 uM after 48 hrs by sulforhodamine B assay; conditions: IGROV-1, 48 h, read-out: GI; in short: as §1
[2] = Growth inhibition of human HOP92 cells at 10 uM after 48 hrs by sulforhodamine B assay; conditions: HOP-92, 48 h, read-out: GI; in short: as §1
SK-MEL-5 = assay: Growth inhibition of human SK-MEL-5 cells at 10 uM after 48 hrs by sulforhodamine B assay; in short: as §1
Hs-578T = assay: Growth inhibition of human Hs 578T cells at 10 uM after 48 hrs by sulforhodamine B assay; in short: as §1
CCRF-CEM = assay: Growth inhibition of human CCRF-CEM cells at 10 uM after 48 hrs by sulforhodamine B assay; conditions: read-out: GI; in short: as §1
SNB-75 = assay: Growth inhibition of human SNB75 cells at 10 uM after 48 hrs by sulforhodamine B assay; in short: as §1
HCT-116 = assay: Growth inhibition of human HCT116 cells at 10 uM after 48 hrs by sulforhodamine B assay; in short: as §1
[3] = Growth inhibition of human OVCAR4 cells at 10 uM after 48 hrs by sulforhodamine B assay; conditions: OVCAR-4, 48 h, read-out: GI; in short: as §1
PC-3 = assay: Growth inhibition of human PC3 cells at 10 uM after 48 hrs by sulforhodamine B assay; in short: as §1
CAKI-1 = assay: Growth inhibition of human CAKI-1 cells at 10 uM after 48 hrs by sulforhodamine B assay; in short: as §1
HL-60(TB) = assay: Growth inhibition of human HL-60(TB) cells at 10 uM after 48 hrs by sulforhodamine B assay; conditions: HL-60, 48 h, read-out: GI
In short: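 NCI-60 one-dose primary screen, HL-60(TB) within the leukemia subpanel. Single 10 µM concentration, 48 h continuous exposure. Growth estimated by sulforhodamine B protein assay. Percent growth of treated cells expressed as percentage growth inhibition (GI%).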

[4] = Growth inhibition of human HCT15 cells at 10 uM after 48 hrs by sulforhodamine B assay; conditions: HCT-15, 48 h, read-out: GI; in short: as §1
K562 = assay: Growth inhibition of human K562 cells at 10 uM after 48 hrs by sulforhodamine B assay; in short: as §1
T47D = assay: Growth inhibition of human T47D cells at 10 uM after 48 hrs by sulforhodamine B assay; conditions: read-out: GI; in short: as §1
A498 = assay: Growth inhibition of human A498 cells at 10 uM after 48 hrs by sulforhodamine B assay; conditions: A498, 48 h, read-out: GI; in short: as §1
ACHN = assay: Growth inhibition of human ACHN cells at 10 uM after 48 hrs by sulforhodamine B assay; in short: as §1
EKVX = assay: Growth inhibition of human EKVX cells at 10 uM after 48 hrs by sulforhodamine B assay; in short: as §1
[5] = Growth inhibition of human UACC62 cells at 10 uM after 48 hrs by sulforhodamine B assay; conditions: UACC-62, 48 h, read-out: GI; in short: as §1
[6] = Growth inhibition of human MOLT4 cells at 10 uM after 48 hrs by sulforhodamine B assay; conditions: MOLT-4, 48 h, read-out: GI; in short: as §1

SMILES: CC1CCCc2c1nc1ncn3ncnc3c1c2-c1cccn1C (stereo not given)
- growth inhibition (GI) (UO-31): inactive
- inhibition of growth at 10 µM [1]: 12.2%
- growth inhibition (GI) (MDA-MB-468): inactive
- growth inhibition (GI) (U-251): inactive
- growth inhibition (GI) (NCI-H522): inactive
- growth inhibition (GI) (LOX IMVI): inactive
- inhibition of growth at 10 µM (IGROV-1): 7.9%
- inhibition of growth at 10 µM [2]: 10.1%
- growth inhibition (GI) (SK-MEL-5): inactive
- growth inhibition (GI) (Hs-578T): inactive
- inhibition of growth at 10 µM (CCRF-CEM): 10.3%
- growth inhibition (GI) (SNB-75): inactive
- growth inhibition (GI) (HCT-116): inactive
- inhibition of growth at 10 µM [3]: 6.1%
- growth inhibition (GI) (PC-3): inactive
- growth inhibition (GI) (CAKI-1): inactive
- inhibition of growth at 10 µM (HL-60(TB)): 8.5%
- inhibition of growth at 10 µM [4]: 6.3%
- growth inhibition (GI) (K562): inactive
- inhibition of growth at 10 µM (T47D): 11.8%
- inhibition of growth at 10 µM (A498): 5.7%
- growth inhibition (GI) (ACHN): inactive
- growth inhibition (GI) (EKVX): inactive
- inhibition of growth at 10 µM [5]: 8.3%
- inhibition of growth at 10 µM [6]: 20.4%
